Here are results for five compounds from paper PMC3513709 (The Biochemical journal, 2012).

Experiment [1] deals with hCHT (human chitotriosidase) (Homo sapiens, UniProt Q13231). Put plainly: Chitinase activity assay, steady-state kinetics. The format is biochemical. In outline:
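Human chitotriosidase at 2 nM final with fluorigenic 4MU-(GlcNAc)3 in 0.2 M Na2HPO4/0.1 M citric acid pH 5.5, incubated 60 min at 37°C. Quenched with 3 M glycine/NaOH pH 10; 4MU product read at ex 360/em 460 nm. Reactions run in triplicate, with no-enzyme readings subtracted. Km and kcat from steady-state fit, means ± S.E.M. of three independent experiments.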

Experiment [2] deals with T1, YKL-39 S143D/I145E active mutant (Homo sapiens, UniProt Q15782, I145E/S143D).
T1 sequence (Q15782 27-390 S143D/I145E): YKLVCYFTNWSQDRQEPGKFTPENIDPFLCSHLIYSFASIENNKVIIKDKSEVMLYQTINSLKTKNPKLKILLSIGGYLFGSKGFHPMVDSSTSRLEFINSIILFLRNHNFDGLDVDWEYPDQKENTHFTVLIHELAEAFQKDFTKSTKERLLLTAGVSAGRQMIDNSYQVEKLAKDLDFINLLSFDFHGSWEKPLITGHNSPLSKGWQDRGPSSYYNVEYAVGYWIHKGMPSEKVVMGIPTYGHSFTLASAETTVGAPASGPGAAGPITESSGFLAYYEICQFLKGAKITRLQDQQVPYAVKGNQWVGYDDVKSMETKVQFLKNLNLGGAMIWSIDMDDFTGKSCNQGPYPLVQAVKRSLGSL
Briefly: Chitinase activity assay, steady-state kinetics and inhibition. It counts as biochemical. In outline:
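S143D/I145E mutant was secreted from methanol-induced Pichia pastoris GS115 and purified by CM-Sepharose and size exclusion. 20 nM enzyme with 4MU-(GlcNAc)3 in 0.2 M Na2HPO4/0.1 M citric acid pH 5.5, 60 min at 37°C. Quenched with 3 M glycine/NaOH pH 10; read at ex 360/em 460 nm. Triplicates, no-enzyme blank subtracted. Kinetic parameters from curve fit over three independent experiments; Ki by non-linear regression.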

The next experiment has as its target T2, YKL-39 (Homo sapiens, UniProt Q15782).
T2 sequence (Q15782 27-390): T1 sequence (Q15782 27-390 S143D/I145E) with D117S, E119I
Put plainly: Glycan array screen. It counts as binding. The note with it: AlexaFluor 488-labelled YKL-39, array of 264 glycans. In outline:
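Amino-linked natural and synthetic glycans were printed on modified glass slides, six replicates each. Dye-labelled protein was applied for 1 h at room temperature. Slides were spun dry and scanned at ex 495/em 520 nm. Means ± S.D. of four observations.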

For another experiment, the system named is hAMCase. The conditions noted are these: cited from earlier work.

Changes are numbered by the printed parent chain.

Sequence of hCHT (human chitotriosidase) (Q13231 22-466): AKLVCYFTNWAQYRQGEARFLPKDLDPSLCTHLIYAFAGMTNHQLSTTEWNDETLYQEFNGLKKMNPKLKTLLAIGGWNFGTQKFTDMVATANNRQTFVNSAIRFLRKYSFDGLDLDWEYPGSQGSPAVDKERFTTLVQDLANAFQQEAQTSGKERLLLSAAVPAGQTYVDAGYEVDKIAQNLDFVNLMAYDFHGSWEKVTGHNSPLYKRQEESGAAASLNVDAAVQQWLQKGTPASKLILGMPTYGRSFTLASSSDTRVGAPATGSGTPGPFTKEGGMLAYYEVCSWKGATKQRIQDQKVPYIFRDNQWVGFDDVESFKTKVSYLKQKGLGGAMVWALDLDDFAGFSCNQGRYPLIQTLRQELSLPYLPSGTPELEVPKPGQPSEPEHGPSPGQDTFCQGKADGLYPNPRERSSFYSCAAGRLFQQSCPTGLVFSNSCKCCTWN

What is called kcat is the number of substrate molecules converted per active site and unit of time at saturation. What is called Km is the substrate concentration at which the rate is half of its maximum. On to `CC(=O)N[C@H]1[C@H](Oc2ccc3c(C)cc(=O)oc3c2)O[C@H](CO)[C@@H](O[C@@H]2O[C@H](CO)[C@@H](O[C@@H]3O[C@H](CO)[C@@H](O)[C@H](O)[C@H]3NC(C)=O)[C@H](O)[C@H]2NC(C)=O)[C@@H]1O` [4MU-(GlcNAc)3, 4-methylumbelliferyl-β-D-N,N′,N′’-triacetylchitotriose], for which the turnover number (kcat) in experiment [1] (fluorigenic pseudosubstrate, pH 5.5, 37°C) was 15.7 ± 0.3 s⁻¹; in experiment [2] (YKL-39 S143D/I145E, fluorigenic pseudosubstrate, pH 5.5, 37°C), 0.02 ± 0.0002 s⁻¹. Besides, the Km in experiment [1] (read-out: Michaelis constant (Km), fluorigenic pseudosubstrate, pH 5.5, 37°C) was found to be 53 ± 3 µM; in experiment [2] (read-out: Michaelis constant (Km), YKL-39 S143D/I145E, fluorigenic pseudosubstrate, pH 5.5, 37°C), 9 ± 1 µM. With `CC(=O)N[C@H]1[C@H](O[C@H]2[C@H](O)[C@@H](NC(C)=O)[C@H](O[C@H]3[C@H](O)[C@@H](NC(C)=O)C(O)O[C@@H]3CO)O[C@@H]2CO)O[C@H](CO)[C@@H](O[C@@H]2O[C@H](CO)[C@@H](O[C@@H]3O[C@H](CO)[C@@H](O[C@@H]4O[C@H](CO)[C@@H](O)[C@H](O)[C@H]4NC(C)=O)[C@H](O)[C@H]3NC(C)=O)[C@H](O)[C@H]2NC(C)=O)[C@@H]1O` (stereo partly drawn) [(GlcNAc)6, chitohexaose], the “binding to YKL-39 in glycan array (relative fluorescence)” value at YKL-39 is “strongest binders”. With `Cn1cnc2c1c(=O)n(CCCn1c(=O)c3[nH]cnc3n(C)c1=O)c(=O)n2C` [bisdionin F], in the experiment with hAMCase, the “activity against hAMCase” value is listed as “submicromolar” and the “selectivity for hAMCase over hCHT” value is listed as “selectivity over hCHT”.

One may read the Ki as a measure of affinity in units of concentration, obtained from inhibition or displacement. Low readings indicate a stronger hold on the target, high ones a looser hold on the target. Consider `CCc1nc2c([nH]1)c(=O)n(CCCn1c(=O)c3c(ncn3C)n(C)c1=O)c(=O)n2C` [bisdionin G, 1-{3-[3,7-dimethyl-2,6-dioxo-2,3-dihydro-6H-purin-1(7H)-yl]propyl}-8-ethyl-3-methyl-1H-purine-2,6(3H, 7H)-dione], for which the affinity in experiment [2] corresponds to a Ki of 120 ± 2 µM. Consider (GlcNAc)5, for which the “binding to YKL-39 in glycan array (relative fluorescence)” value on YKL-39 was “strongest binders”.
